Test results taken from ChEMBL document CHEMBL1131235, “(R)-(+)-2-[[[3-(Morpholinomethyl)-2H-chromen-8-yl]oxy]methyl] morpholine methanesulfonate: a new selective rat 5-hydroxytryptamine1B receptor antagonist” (J Med Chem, 1998).

What was measured:
[1] = biological target: T1, 5-hydroxytryptamine receptor 1A (Rattus norvegicus, UniProt P19327); experiment: Binding affinity against 5-hydroxytryptamine 1A receptor from rat hippocampus using [3H]8-OH-DPAT as the radioligand.; format: tissue-based
T1 sequence (P19327 whole entry): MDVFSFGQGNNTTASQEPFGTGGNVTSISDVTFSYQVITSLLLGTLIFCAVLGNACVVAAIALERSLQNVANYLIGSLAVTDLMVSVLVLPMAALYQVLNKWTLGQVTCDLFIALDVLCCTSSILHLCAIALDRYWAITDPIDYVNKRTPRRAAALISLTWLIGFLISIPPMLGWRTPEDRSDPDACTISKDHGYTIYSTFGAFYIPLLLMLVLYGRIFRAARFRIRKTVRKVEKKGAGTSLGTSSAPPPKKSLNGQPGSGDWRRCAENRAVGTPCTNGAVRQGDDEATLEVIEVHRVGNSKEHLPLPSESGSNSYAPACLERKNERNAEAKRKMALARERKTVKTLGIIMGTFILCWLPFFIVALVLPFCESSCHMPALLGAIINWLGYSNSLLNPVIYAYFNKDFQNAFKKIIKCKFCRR
Outline: (§1)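 Binding by the Jackson et al. method. 5-HT1A used [3H]OH-DPAT on rat hippocampus. α1 used [3H]prazosin, α2 [3H]RX821002 and β [3H]dihydroalprenolol, all on rat cortex. D1 used [3H]SCH-23390 on rat striatum. D2 used [3H]raclopride on LtkhD2A cell membranes.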

[2] = biological target: 5-hydroxytryptamine receptor 1B (Rattus norvegicus, UniProt P28564); experiment: Binding affinity against 5-hydroxytryptamine 1B receptor in membranes of Rat cerebral cortex; format: tissue-based
Outline: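 Rat cerebral cortical membranes labelled with [125I]iodocyanopindolol in the presence of 60 μM isoproterenol to block β-adrenoceptor binding. Nonspecific binding was defined with 10 μM 5-HT.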

[3] = biological target: T2, 5-hydroxytryptamine receptor 2C (Rattus norvegicus, UniProt P08909); experiment: Binding affinity against 5-hydroxytryptamine 2C receptor from rat cortex using [3H]mesulergine as the radioligand.; format: tissue-based
T2 sequence (P08909 whole entry): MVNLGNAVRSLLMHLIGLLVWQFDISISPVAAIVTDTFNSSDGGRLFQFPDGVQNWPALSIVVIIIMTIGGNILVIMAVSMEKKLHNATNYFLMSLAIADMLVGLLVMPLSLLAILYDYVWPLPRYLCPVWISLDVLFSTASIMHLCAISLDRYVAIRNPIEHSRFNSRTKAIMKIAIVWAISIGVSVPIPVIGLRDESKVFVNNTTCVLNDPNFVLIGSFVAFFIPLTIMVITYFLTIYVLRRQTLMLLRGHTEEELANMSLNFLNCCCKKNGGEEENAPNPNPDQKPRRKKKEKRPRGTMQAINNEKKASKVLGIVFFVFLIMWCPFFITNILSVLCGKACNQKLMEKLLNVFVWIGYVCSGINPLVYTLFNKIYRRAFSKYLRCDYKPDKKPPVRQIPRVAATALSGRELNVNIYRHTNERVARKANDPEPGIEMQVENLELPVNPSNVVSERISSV
Outline: (§2)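 Binding by the Johansson et al. method. 5-HT2A used [3H]ketanserin and 5-HT2C used [3H]mesulergine, both on rat cortex. 5-HT6 and 5-HT7 used [3H]-5-HT on CHO cell membranes expressing the rat receptors.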

[4] = biological target: 5-hydroxytryptamine receptor 2A (Rattus norvegicus, UniProt P14842); experiment: Binding affinity against 5-hydroxytryptamine 2A receptor from rat cortex using [3H]ketanserin as the radioligand.; outline: as §2
[5] = biological target: T3, Adrenergic receptor alpha-2 (Rattus norvegicus, UniProt P22086+P19328+P22909); experiment: Binding affinity against Alpha-2 adrenergic receptor in rat cortex using [3H]RX-821002 as the radioligand.; format: tissue-based, Brain; outline: as §1
T3 sequence (P22086 whole entry): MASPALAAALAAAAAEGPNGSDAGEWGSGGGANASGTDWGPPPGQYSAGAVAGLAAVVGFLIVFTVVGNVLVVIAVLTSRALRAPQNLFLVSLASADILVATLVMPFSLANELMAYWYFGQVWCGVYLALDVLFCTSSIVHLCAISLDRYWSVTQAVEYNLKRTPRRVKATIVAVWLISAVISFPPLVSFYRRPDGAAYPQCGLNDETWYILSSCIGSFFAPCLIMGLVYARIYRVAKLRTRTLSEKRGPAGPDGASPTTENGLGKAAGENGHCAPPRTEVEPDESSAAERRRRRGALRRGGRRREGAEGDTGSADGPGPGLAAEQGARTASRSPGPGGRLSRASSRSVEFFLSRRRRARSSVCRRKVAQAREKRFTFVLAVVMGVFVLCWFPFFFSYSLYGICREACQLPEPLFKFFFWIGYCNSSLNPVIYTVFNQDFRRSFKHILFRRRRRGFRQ
T3 sequence (P19328 whole entry): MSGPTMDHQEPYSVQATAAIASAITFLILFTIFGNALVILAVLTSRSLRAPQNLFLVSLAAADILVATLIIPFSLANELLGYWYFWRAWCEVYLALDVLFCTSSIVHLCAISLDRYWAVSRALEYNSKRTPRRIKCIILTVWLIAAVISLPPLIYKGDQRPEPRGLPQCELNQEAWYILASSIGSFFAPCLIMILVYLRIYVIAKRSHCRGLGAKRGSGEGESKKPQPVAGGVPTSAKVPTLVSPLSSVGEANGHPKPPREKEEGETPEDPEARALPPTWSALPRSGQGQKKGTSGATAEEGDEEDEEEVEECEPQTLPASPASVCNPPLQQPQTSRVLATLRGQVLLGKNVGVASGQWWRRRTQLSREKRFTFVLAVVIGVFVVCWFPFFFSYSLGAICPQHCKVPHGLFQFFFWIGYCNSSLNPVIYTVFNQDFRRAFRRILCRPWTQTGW
T3 sequence (P22909 whole entry): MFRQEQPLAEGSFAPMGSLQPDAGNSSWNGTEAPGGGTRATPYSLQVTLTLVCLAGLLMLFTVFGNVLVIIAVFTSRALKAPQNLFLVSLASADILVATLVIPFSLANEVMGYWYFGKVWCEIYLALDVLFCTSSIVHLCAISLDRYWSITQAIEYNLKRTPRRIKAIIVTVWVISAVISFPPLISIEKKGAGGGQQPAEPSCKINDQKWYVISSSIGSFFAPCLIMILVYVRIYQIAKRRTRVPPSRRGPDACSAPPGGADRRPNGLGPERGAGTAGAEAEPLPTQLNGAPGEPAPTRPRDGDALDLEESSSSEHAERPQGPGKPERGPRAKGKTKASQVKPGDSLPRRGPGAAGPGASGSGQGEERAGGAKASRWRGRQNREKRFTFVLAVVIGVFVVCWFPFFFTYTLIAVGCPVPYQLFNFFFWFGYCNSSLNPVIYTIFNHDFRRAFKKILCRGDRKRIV

[6] = organism: Rattus norvegicus; experiment: Percent control of the stimulation ratio S2 (second stimulation)/S1(first stimulation) at a concentration of 10 nM. (P>0.05); format: functional
[7] = biological target: 5-HT1B & 5-HT1D (Bos taurus); experiment: Binding affinity against 5-hydroxytryptamine 1B receptor - 5-hydroxytryptamine 1D receptor using [3H]5-HT as the radioligand.

5-hydroxytryptamine receptor 2A, sequence (P14842 whole entry): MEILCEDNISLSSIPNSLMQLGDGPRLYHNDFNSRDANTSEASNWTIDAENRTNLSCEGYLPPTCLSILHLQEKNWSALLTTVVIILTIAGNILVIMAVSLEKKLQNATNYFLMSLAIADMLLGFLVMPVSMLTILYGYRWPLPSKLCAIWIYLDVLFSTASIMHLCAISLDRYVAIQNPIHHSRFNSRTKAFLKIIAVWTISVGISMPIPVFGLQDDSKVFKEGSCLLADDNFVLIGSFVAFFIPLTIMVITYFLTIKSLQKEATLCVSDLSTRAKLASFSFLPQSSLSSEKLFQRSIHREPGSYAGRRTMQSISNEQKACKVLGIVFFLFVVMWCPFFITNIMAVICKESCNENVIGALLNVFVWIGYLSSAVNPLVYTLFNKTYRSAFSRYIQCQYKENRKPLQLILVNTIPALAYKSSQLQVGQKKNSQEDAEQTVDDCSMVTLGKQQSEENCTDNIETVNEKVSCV
5-hydroxytryptamine receptor 1B, sequence (P28564 whole entry): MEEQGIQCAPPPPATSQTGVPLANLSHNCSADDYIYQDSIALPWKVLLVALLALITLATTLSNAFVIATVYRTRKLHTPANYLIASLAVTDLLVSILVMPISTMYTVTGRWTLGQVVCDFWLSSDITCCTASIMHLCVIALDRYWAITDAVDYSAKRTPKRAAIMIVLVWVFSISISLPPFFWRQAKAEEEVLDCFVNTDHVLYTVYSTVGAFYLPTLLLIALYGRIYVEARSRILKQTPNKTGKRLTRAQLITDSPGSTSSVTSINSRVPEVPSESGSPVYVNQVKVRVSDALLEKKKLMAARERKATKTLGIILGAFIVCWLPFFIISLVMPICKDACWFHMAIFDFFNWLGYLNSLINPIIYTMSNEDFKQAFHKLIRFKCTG

| SMILES | Ki [1] [µM] | Ki [2] [nM] | Ki [3] [µM] | Ki [4] [µM] | Ki [5] [µM] | Control [6] [%] | Ki [7] [µM] |
| --- | --- | --- | --- | --- | --- | --- | --- |
| C1=C(CN2CCOCC2)COc2c1cccc2OC[C@H]1CNCCO1.CS(=O)(=O)O | > 10 | 47 | > 10 | > 10 | > 10 | 115 | 0.63 |
| C1=C(CN2CCOCC2)COc2c1cccc2OC[C@@H]1CNCCO1.Cl | > 10 | 275 | > 10 | > 10 | > 10 | – | > 10 |
